Measured values: ChEMBL document CHEMBL2040727, “Substituted thiazoles VI. Synthesis and antitumor activity of new 2-acetamido- and 2 or 3-propanamido-thiazole analogs” (2012)

Legend:
Format in all cases: functional
EKVX = assay: Growth inhibition of human EKVX cells at 10 uM after 48 hrs by coulter counter analysis; details: read-out: GI
How it was run: (§1)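 Single-dose NCI 60-line panel screen of test compounds. Cells grown in RPMI 1640 with 10% FBS. Compounds dissolved in DMSO, then diluted in phosphate buffer saline (final DMSO below 1%). Wells run in duplicate at 6 × 10⁴ cells/ml. Controls held PBS and DMSO at matching dilutions. Incubation 48 h at 37 °C under humidified 5% CO2. Cells diluted tenfold in saline and counted by Coulter counter. Percent growth inhibition taken from mean-graph of treated-cell growth.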

HOP-62 = assay: Growth inhibition of human HOP62 cells at 10 uM after 48 hrs by coulter counter analysis; details: HOP-62, 48 h, read-out: GI; how it was run: as §1
NCI-H226 = assay: Growth inhibition of human NCI-H226 cells at 10 uM after 48 hrs by coulter counter analysis; details: NCI-H226, 48 h, read-out: GI; how it was run: as §1
NCI-H522 = assay: Growth inhibition of human NCI-H522 cells at 10 uM after 48 hrs by coulter counter analysis; details: NCI-H522, 48 h, read-out: GI; how it was run: as §1
COLO 205 = assay: Growth inhibition of human COLO205 cells at 10 uM after 48 hrs by coulter counter analysis; details: COLO 205, 48 h, read-out: GI; how it was run: as §1
SF-268 = assay: Growth inhibition of human SF268 cells at 10 uM after 48 hrs by coulter counter analysis; details: SF-268, 48 h, read-out: GI; how it was run: as §1
SNB-19 = assay: Growth inhibition of human SNB19 cells at 10 uM after 48 hrs by coulter counter analysis; details: SNB-19, 48 h, read-out: GI; how it was run: as §1
LOX IMVI = assay: Growth inhibition of human LOXIMVI cells at 10 uM after 48 hrs by coulter counter analysis; details: read-out: GI; how it was run: as §1
Malme-3M = assay: Growth inhibition of human MALME-3M cells at 10 uM after 48 hrs by coulter counter analysis; details: read-out: GI; how it was run: as §1
MDA-MB-435 = assay: Growth inhibition of human MDA-MB-435 cells at 10 uM after 48 hrs by coulter counter analysis; details: MDA-MB-435, 48 h, read-out: GI; how it was run: as §1
SK-MEL-28 = assay: Growth inhibition of human SK-MEL-28 cells at 10 uM after 48 hrs by coulter counter analysis; details: SK-MEL-28, 48 h, read-out: GI; how it was run: as §1
IGROV-1 = assay: Growth inhibition of human IGROV1 cells at 10 uM after 48 hrs by coulter counter analysis; details: IGROV-1, 48 h, read-out: GI; how it was run: as §1
OVCAR-3 = assay: Growth inhibition of human OVCAR3 cells at 10 uM after 48 hrs by coulter counter analysis; details: OVCAR-3, 48 h, read-out: GI; how it was run: as §1
OVCAR-5 = assay: Growth inhibition of human OVCAR5 cells at 10 uM after 48 hrs by coulter counter analysis; details: OVCAR-5, 48 h, read-out: GI; how it was run: as §1
OVCAR-8 = assay: Growth inhibition of human OVCAR8 cells at 10 uM after 48 hrs by coulter counter analysis; details: OVCAR-8, 48 h, read-out: GI; how it was run: as §1
[1] = Growth inhibition of human NCI-ADR-RES cells at 10 uM after 48 hrs by coulter counter analysis; details: read-out: GI; how it was run: as §1
786-0 = assay: Growth inhibition of human 786-0 cells at 10 uM after 48 hrs by coulter counter analysis; details: 786-0, 48 h, read-out: GI; how it was run: as §1
CAKI-1 = assay: Growth inhibition of human Caki1 cells at 10 uM after 48 hrs by coulter counter analysis; details: CAKI-1, 48 h, read-out: GI; how it was run: as §1
SN12C = assay: Growth inhibition of human SN12C cells at 10 uM after 48 hrs by coulter counter analysis; details: read-out: GI; how it was run: as §1
MDA-MB-231 = assay: Growth inhibition of human MDA-MB-231 cells at 10 uM after 48 hrs by coulter counter analysis; details: MDA-MB-231, 48 h, read-out: GI; how it was run: as §1
[2] = Growth inhibition of human Hs 578T cells at 10 uM after 48 hrs by coulter counter analysis; details: read-out: GI; how it was run: as §1
BT-549 = assay: Growth inhibition of human BT549 cells at 10 uM after 48 hrs by coulter counter analysis; details: BT-549, 48 h, read-out: GI; how it was run: as §1
MDA-MB-468 = assay: Growth inhibition of human MDA-MB-468 cells at 10 uM after 48 hrs by coulter counter analysis; details: MDA-MB-468, 48 h, read-out: GI; how it was run: as §1
SK-OV-3 = assay: Growth inhibition of human SKOV3 cells at 10 uM after 48 hrs by coulter counter analysis; details: SK-OV-3, 48 h, read-out: GI; how it was run: as §1
TK-10 = assay: Growth inhibition of human TK10 cells at 10 uM after 48 hrs by coulter counter analysis; details: TK-10, 48 h, read-out: GI
How it was run: (§2)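 Single-dose screen in the NCI 60 cell line panel. Cells grown in RPMI 1640 with 10% FBS. Compounds dissolved in DMSO and diluted in phosphate buffered saline, final DMSO under 1%. Duplicate wells seeded from culture at 6 × 10⁴ cells/ml. Incubated 48 h at 37 °C, humidified, 5% CO2. Cells diluted tenfold in saline and Coulter-counted. Percent growth inhibition computed against PBS/DMSO controls.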

UACC-257 = assay: Growth inhibition of human UACC257 cells at 10 uM after 48 hrs by coulter counter analysis; details: UACC-257, 48 h, read-out: GI; how it was run: as §2

| Structure (SMILES) | inhibition of growth at 10 µM (EKVX) [%] | inhibition of growth at 10 µM (HOP-62) [%] | inhibition of growth at 10 µM (NCI-H226) [%] | inhibition of growth at 10 µM (NCI-H522) [%] | inhibition of growth at 10 µM (COLO 205) [%] | inhibition of growth at 10 µM (SF-268) [%] | inhibition of growth at 10 µM (SNB-19) [%] | inhibition of growth at 10 µM (LOX IMVI) [%] | inhibition of growth at 10 µM (Malme-3M) [%] | inhibition of growth at 10 µM (MDA-MB-435) [%] | inhibition of growth at 10 µM (SK-MEL-28) [%] | inhibition of growth at 10 µM (IGROV-1) [%] | inhibition of growth at 10 µM (OVCAR-3) [%] | inhibition of growth at 10 µM (OVCAR-5) [%] | inhibition of growth at 10 µM (OVCAR-8) [%] | inhibition of growth at 10 µM [1] [%] | inhibition of growth at 10 µM (786-0) [%] | inhibition of growth at 10 µM (CAKI-1) [%] | inhibition of growth at 10 µM (SN12C) [%] | inhibition of growth at 10 µM (MDA-MB-231) [%] | further results |
| --- | --- | --- | --- | --- | --- | --- | --- | --- | --- | --- | --- | --- | --- | --- | --- | --- | --- | --- | --- | --- | --- |
| CC(C(=O)Nc1nccs1)N1CCN(C)CC1 (stereo not drawn) | < 10 | < 10 | < 10 | < 10 | < 10 | < 10 | < 10 | < 10 | < 10 | < 10 | < 10 | < 10 | < 10 | < 10 | < 10 | < 10 | < 10 | < 10 | < 10 | < 10 | inhibition of growth at 10 µM [2]: < 10%; inhibition of growth at 10 µM (BT-549): < 10%; inhibition of growth at 10 µM (MDA-MB-468): < 10%; inhibition of growth at 10 µM (SK-OV-3): < 10%; inhibition of growth at 10 µM (TK-10): < 10%; inhibition of growth at 10 µM (UACC-257): < 10% |
| CCOC(=O)c1sc(NC(=O)C(C)N2CCOCC2)nc1C (stereo not drawn) | < 10 | < 10 | < 10 | < 10 | < 10 | < 10 | < 10 | < 10 | < 10 | < 10 | < 10 | < 10 | < 10 | < 10 | < 10 | < 10 | < 10 | < 10 | < 10 | < 10 | inhibition of growth at 10 µM [2]: < 10%; inhibition of growth at 10 µM (BT-549): < 10%; inhibition of growth at 10 µM (MDA-MB-468): < 10%; inhibition of growth at 10 µM (SK-OV-3): < 10%; inhibition of growth at 10 µM (TK-10): < 10%; inhibition of growth at 10 µM (UACC-257): < 10% |
| CCOC(=O)c1sc(NC(=O)C(C)N2CCCCC2)nc1C (stereo not drawn) | < 10 | < 10 | < 10 | < 10 | < 10 | < 10 | < 10 | < 10 | < 10 | < 10 | < 10 | < 10 | < 10 | < 10 | < 10 | < 10 | < 10 | 12.2 | < 10 | < 10 | inhibition of growth at 10 µM [2]: < 10%; inhibition of growth at 10 µM (BT-549): < 10%; inhibition of growth at 10 µM (MDA-MB-468): < 10%; inhibition of growth at 10 µM (SK-OV-3): < 10%; inhibition of growth at 10 µM (TK-10): < 10%; inhibition of growth at 10 µM (UACC-257): < 10% |
